Test results published in ChEMBL document CHEMBL3865824, “New (E)-1-alkyl-1H-benzo[d]imidazol-2-yl)methylene)indolin-2-ones: Synthesis, in vitro cytotoxicity evaluation and apoptosis inducing studies” (Eur J Med Chem, 2016).
The source made the active and inactive calls. The calls are words filed in the database; no cut-off is given here.

Key:
[1] = tested on: MDA-MB-231; assay: Induction of apoptosis in human MDA-MB-231 cells assessed as early apoptotic cells after 24 hrs by Annexin V-FITC/propidium iodide-staining based FACS analysis; type: functional, cell-based
[2] = tested on: MDA-MB-231; assay: Induction of apoptosis in human MDA-MB-231 cells assessed as late apoptotic cells at 1 uM after 24 hrs by Annexin V-FITC/propidium iodide-staining based FACS analysis (reference value: 3.6 %); type: functional
[3] = tested on: MDA-MB-231; assay: Induction of apoptosis in human MDA-MB-231 cells assessed as late apoptotic cells after 24 hrs by Annexin V-FITC/propidium iodide-staining based FACS analysis; type: functional, cell-based
[4] = tested on: MDA-MB-231; assay: Induction of apoptosis in human MDA-MB-231 cells assessed as necrotic cells at 1 uM after 24 hrs by Annexin V-FITC/propidium iodide-staining based FACS analysis (reference value: 2.8 %); type: functional
[5] = Cell cycle arrest in human MDA-MB-231 cells assessed as accumulation at S phase at 1 uM after 24 hrs by propidium iodide staining based FACS analysis (reference value: 24.6 %); type: functional
How it was run: (§1)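 MDA-MB-231 at 1×10^6 cells/well treated with 1, 2 or 4 µM for 24 h, with a DMSO control. Cells harvested by trypsin, washed with PBS and fixed in 70% ethanol for 30 min at 4 °C. Stained 15 min at room temperature in the dark with PI buffer containing Triton X and DNase-free RNase A. Analysed by flow cytometry; G0/G1, S and G2/M fractions quantified.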

[6] = tested on: MDA-MB-231; assay: Induction of apoptosis in human MDA-MB-231 cells assessed as cell wall deformation at 1 to 4 uM after 24 hrs by phase contrast microscopic analysis; type: functional, cell-based
How it was run: (§2)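 MDA-MB-231 treated at 1, 2 or 4 µM for 24 h. Morphology examined and photographed by phase contrast microscopy against untreated control cells.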

[7] = Cell cycle arrest in human MDA-MB-231 cells assessed as accumulation at G0/G1 phase at 4 uM after 24 hrs by propidium iodide staining based FACS analysis (reference value: 50.4 %); type: functional; how it was run: as §1
[8] = Cell cycle arrest in human MDA-MB-231 cells assessed as accumulation at S phase at 4 uM after 24 hrs by propidium iodide staining based FACS analysis (reference value: 24.6 %); type: functional; how it was run: as §1
[9] = tested on: MDA-MB-231; assay: Induction of apoptosis in human MDA-MB-231 cells assessed as formation of condensed chromatin at 1 uM after 24 hrs by AO/EB-dual staining based fluorescent microscopic analysis; type: functional, cell-based
How it was run: (§3)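 MDA-MB-231 plated at 1×10^6 cells/mL and treated at 1, 2 or 4 µM, with a DMSO control. Incubation time is given as 48 h in the methods and 24 h in the figure legend. AO and EB added at 10 µg/mL each. Cells viewed within 10 min by fluorescence microscopy (excitation 488 nm, emission 550 nm) at 200×.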

[10] = Cytotoxicity against human MDA-MB-231 cells assessed as growth inhibition at 50 uM after 48 hrs by MTT assay relative to control; type: functional; conditions: MDA-MB-231, 48 h, read-out: GI
How it was run: (§4)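 Cells grown in DMEM or MEM with 10% FBS at 37 °C, 5% CO2. Seeded at 1×10^4 cells/well, incubated 48 h, then exposed to compound for 48 h with vehicle control. MTT (5 mg/mL stock) added for 4 h; formazan dissolved in DMSO, absorbance read at 570 nm. Preliminary screen at 50 µM. Compounds giving >50% inhibition were tested for dose-response curves; IC50 derived by linear regression of % inhibition versus concentration. Mean of three independent experiments in triplicate.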

[11] = tested on: MDA-MB-231; assay: Induction of apoptosis in human MDA-MB-231 cells assessed as early apoptotic cells at 4 uM after 24 hrs by Annexin V-FITC/propidium iodide-staining based FACS analysis (reference value: 4.1 %); type: functional
[12] = Cytotoxicity against human MDA-MB-231 cells assessed as reduction in cell viability after 48 hrs by MTT assay; type: functional, cell-based; conditions: MDA-MB-231, 48 h; how it was run: as §4
[13] = Cytotoxicity against human BT549 cells assessed as growth inhibition at 50 uM after 48 hrs by MTT assay relative to control; type: functional; conditions: BT-549, 48 h, read-out: GI; how it was run: as §4
[14] = Cytotoxicity against human PC3 cells assessed as growth inhibition at 50 uM after 48 hrs by MTT assay relative to control; type: functional; conditions: PC-3, 48 h, read-out: GI; how it was run: as §4
[15] = tested on: MDA-MB-231; assay: Induction of apoptosis in human MDA-MB-231 cells assessed as late apoptotic cells at 2 uM after 24 hrs by Annexin V-FITC/propidium iodide-staining based FACS analysis (reference value: 3.6 %); type: functional
[16] = Cytotoxicity against human MCF7 cells assessed as growth inhibition at 50 uM after 48 hrs by MTT assay relative to control; type: functional; conditions: MCF7, 48 h, read-out: GI; how it was run: as §4
[17] = Cell cycle arrest in human MDA-MB-231 cells assessed as after 24 hrs by propidium iodide staining based FACS analysis
[18] = tested on: MDA-MB-231; assay: Antimigratory activity against human MDA-MB-231 cells assessed inhibition of cell migration towards wound area at 2 to 4 uM up to 24 hrs by phase contrast microscopic analysis; type: functional, cell-based
How it was run: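 MDA-MB-231 seeded at 5×10^5 cells/well and grown 24 h to a confluent monolayer. Monolayer scratched with a 200 µL pipette tip and washed twice with PBS to remove non-adherent cells. Medium with compound at 1, 2 or 4 µM added. Wound closure photographed by phase contrast microscopy at 0 and 24 h after treatment.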

[19] = Cell cycle arrest in human MDA-MB-231 cells assessed as accumulation at G2/M phase at 1 uM after 24 hrs by propidium iodide staining based FACS analysis (reference value: 26 %); type: functional; how it was run: as §1
[20] = tested on: MDA-MB-231; assay: Induction of apoptosis in human MDA-MB-231 cells assessed as destructive fragmentation of chromatin at 4 uM after 24 hrs by AO/EB-dual staining based fluorescent microscopic analysis; type: functional, cell-based; how it was run: as §3
[21] = tested on: MDA-MB-231; assay: Induction of apoptosis in human MDA-MB-231 cells assessed as increase in caspase-3 expression after 24 hrs by Western blot analysis; type: functional, cell-based
How it was run: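 MDA-MB-231 treated at 1, 2 or 4 µM for 24 h. Whole-cell extracts prepared in RIPA buffer. Blots probed with rabbit anti-caspase-3, anti-Bcl2 and anti-β-actin (1:1000) and anti-Bax (1:500), then HRP secondaries and ECL detection. Membranes stripped and reprobed. Bands quantified by densitometry as fold change versus control. Mean ± SEM, n=3.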

[22] = tested on: MDA-MB-231; assay: Induction of apoptosis in human MDA-MB-231 cells assessed as loss of mitochondrial membrane potential after 24 hrs by rhodamine-123 -based spectrofluorometric analysis; type: functional, cell-based
How it was run: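 MDA-MB-231 seeded at 5×10^5 cells/mL and allowed to adhere overnight, then treated at 1, 2 or 4 µM for 24 h. Cells collected by trypsin, washed, and stained with rhodamine-123 (10 µg/mL) in PBS for 30 min at room temperature. Cells washed twice and fluorescence read at excitation 480 nm, emission 530 nm. Mean ± SD of three independent experiments in triplicate.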

[23] = tested on: MDA-MB-231; assay: Induction of apoptosis in human MDA-MB-231 cells assessed as cell shrinkage at 1 to 4 uM after 24 hrs by phase contrast microscopic analysis; type: functional, cell-based; how it was run: as §2
[24] = Selectivity ratio of IC50 for human MCF10A cells to IC50 for human A549 cells; type: ADME, cell-based; conditions: MCF10A cells versus A549 cells, read-out: Ratio IC50

Q: Which results are given for `CC(C)n1c(/C=C2/C(=O)Nc3ccc(Br)cc32)nc2ccccc21`?
A: Activity [1]: Dose-dependent effect; Activity [2]: 4.7%; Activity [3]: Dose-dependent effect; Activity [4]: 3.4%; Activity [5]: 20.8%; Activity [6]: Active; Activity [7]: 74.7%; Activity [8]: 11.3%; Activity [9]: Active; inhibition of growth at 50 µM [10]: > 50%; Activity [11]: 23.4%; IC50 [12]: 3.26 µM; inhibition of growth at 50 µM [13]: > 50%; inhibition of growth at 50 µM [14]: > 50%; Activity [15]: 4.4%; inhibition of growth at 50 µM [16]: > 50%; Activity [17]: Dose-dependent effect; inhibition [18]: Active; Activity [19]: 21.8%; Activity [20]: Active; Activity [21]: Dose-dependent effect; Activity [22]: Dose-dependent effect; Activity [23]: Active; selectivity ratio [24]: 6.5
